Assay results taken from ChEMBL document CHEMBL1921785, “Exploration of in vitro time point quantitative evaluation of newly synthesized benzimidazole and benzothiazole derivatives as potential antibacterial agents” (2011).

Key:
Format in all cases: functional
[1] = system: Shigella dysenteriae; test: Antibacterial activity against Shigella dysenteriae assessed as zone of growth inhibition at 0.2 mg/ml after 18 to 24 hrs by Kirby-Bauer agar diffusion method; settings: read-out: DIZ
[2] = system: Staphylococcus aureus; test: Antibacterial activity against Staphylococcus aureus MTCC 3160 assessed as zone of growth inhibition at 0.2 mg/ml after 18 to 24 hrs by Kirby-Bauer agar diffusion method; settings: read-out: DIZ
Summary of the method: (§1)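 Kirby-Bauer disc diffusion on Mueller-Hinton agar, following CLSI 2007 guidelines, with ciprofloxacin as reference drug. Read-out is the diameter of the zone of growth inhibition in mm.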

[3] = system: Bacillus cereus; test: Antibacterial activity against Bacillus cereus MTCC 430 assessed as zone of growth inhibition at 0.2 mg/ml after 18 to 24 hrs by Kirby-Bauer agar diffusion method; settings: read-out: DIZ; summary of the method: as §1
[4] = system: Bacillus cereus; test: Bactericidal activity against Bacillus cereus MTCC 430 assessed as log reduction in bacterial count at 0.2 mg/mL up to 48 hrs by time-kill assay
Summary of the method: (§2)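 Time-kill by pour plate. Overnight 37 °C cultures in Mueller-Hinton broth were dosed at about 0.2 mg/mL and incubated at 37 °C for up to 72 h, with broth replenished every 24 h. Samples were taken over time, serially diluted, and pour-plated on MHA at 37 °C for 18–24 h. Colonies were counted as CFU/ml against untreated culture controls.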

[5] = system: Staphylococcus aureus; test: Bactericidal activity against Staphylococcus aureus MTCC 3160 assessed as time required to complete extermination of bacteria at 0.2 mg/mL by time-kill assay; summary of the method: as §2
[6] = system: Vibrio cholerae; test: Antibacterial activity against Vibrio cholerae MTCC 3904 assessed as zone of growth inhibition at 0.2 mg/ml after 18 to 24 hrs by Kirby-Bauer agar diffusion method; settings: read-out: DIZ
[7] = system: Escherichia coli; test: Antibacterial activity against Escherichia coli MTCC 1610 assessed as zone of growth inhibition at 0.2 mg/ml after 18 to 24 hrs by Kirby-Bauer agar diffusion method; settings: read-out: DIZ; summary of the method: as §1
[8] = system: Vibrio cholerae; test: Bactericidal activity against Vibrio cholerae MTCC 3904 assessed as time required to complete extermination of bacteria at 0.2 mg/mL by time-kill assay
[9] = system: Bacillus cereus; test: Bactericidal activity against Bacillus cereus MTCC 430 assessed as time required to complete extermination of bacteria at 0.2 mg/mL by time-kill assay; summary of the method: as §2
[10] = system: Escherichia coli; test: Bactericidal activity against Escherichia coli MTCC 1610 assessed as time required to complete extermination of bacteria at 0.2 mg/mL by time-kill assay; summary of the method: as §2
[11] = system: Shigella dysenteriae; test: Bactericidal activity against Shigella dysenteriae assessed as time required to complete extermination of bacteria at 0.2 mg/mL by time-kill assay
[12] = system: Vibrio cholerae; test: Bactericidal activity against Vibrio cholerae MTCC 3904 assessed as time required to complete extermination of bacteria by time-kill assay
[13] = system: Vibrio cholerae; test: Antibacterial activity against Vibrio cholerae MTCC 3904 assessed as zone of growth inhibition after 18 to 24 hrs by Kirby-Bauer agar diffusion method
[14] = system: Shigella dysenteriae; test: Antibacterial activity against Shigella dysenteriae assessed as zone of growth inhibition at after 18 to 24 hrs by Kirby-Bauer agar diffusion method
[15] = system: Bacillus cereus; test: Antibacterial activity against Bacillus cereus MTCC 430 assessed as zone of growth inhibition after 18 to 24 hrs by Kirby-Bauer agar diffusion method; summary of the method: as §1
[16] = system: Shigella dysenteriae; test: Bactericidal activity against Shigella dysenteriae assessed as time required to complete extermination of bacteria by time-kill assay
[17] = system: Bacillus cereus; test: Bactericidal activity against Bacillus cereus MTCC 430 assessed as time required to complete extermination of bacteria by time-kill assay; summary of the method: as §2
[18] = system: Staphylococcus aureus; test: Bactericidal activity against Staphylococcus aureus MTCC 3160 assessed as time required to complete extermination of bacteria by time-kill assay; summary of the method: as §2

| SMILES | zone of inhibition at 200 µg/mL [1] | zone of inhibition at 200 µg/mL [2] | zone of inhibition at 200 µg/mL [3] | zone of inhibition at 200 µg/mL [6] | also measured |
| --- | --- | --- | --- | --- | --- |
| CC(C)c1ccc(-c2nc3ccccc3s2)cc1 | 15 mm | 13 mm | 20 mm | – | log reduction in bacterial count [4]: 3; Time [5]: <48 h |
| c1coc(Cn2c(-c3ccco3)nc3ccccc32)c1 | 12 mm | 10 mm | – | 13 mm | Time [5]: <48 h |
| CCOc1cc(Cn2c(-c3ccc(O)c(OCC)c3)nc3ccccc32)ccc1O | – | 23 mm | – | – | zone of inhibition at 200 µg/mL [7]: 14 mm; Time [5]: <24 h |
| Oc1ccc(Cn2c(-c3ccc(O)cc3)nc3ccccc32)cc1 | 11 mm | – | – | – | – |
| COc1cc(-c2nc3ccccc3s2)cc(OC)c1OC | 23 mm | – | – | – | – |
| CCOc1ccc(-c2nc3ccccc3s2)cc1 | 16 mm | 16 mm | 22 mm | 15 mm | zone of inhibition at 200 µg/mL [7]: 12 mm; log reduction in bacterial count [4]: 3; Time [5]: <48 h |
| c1ccc(Cn2c(-c3ccccc3)nc3ccccc32)cc1 | 23 mm | 10 mm | 22 mm | 33 mm | zone of inhibition at 200 µg/mL [7]: 19 mm; log reduction in bacterial count [4]: 3; Time [8]: <24 h |
| Cc1ccc(Cn2c(-c3ccc(C)cc3)nc3ccccc32)cc1 | 13 mm | 12 mm | – | 18 mm | – |
| CN(C)c1ccc(Cn2c(-c3ccc(N(C)C)cc3)nc3ccccc32)cc1 | 16 mm | 11 mm | – | 17 mm | – |
| CC(C)(C)c1ccc(Cn2c(-c3ccc(C(C)(C)C)cc3)nc3ccccc32)cc1 | 13 mm | – | 12 mm | 21 mm | zone of inhibition at 200 µg/mL [7]: 17 mm |
| Oc1ccc(Br)cc1Cn1c(-c2cc(Br)ccc2O)nc2ccccc21 | – | – | 33 mm | – | zone of inhibition at 200 µg/mL [7]: 17 mm; Time [9]: <24 h |
| Fc1ccc(Cn2c(-c3ccc(F)cc3)nc3ccccc32)cc1 | – | 10 mm | 18 mm | – | – |
| FC(F)(F)Oc1ccc(Cn2c(-c3ccc(OC(F)(F)F)cc3)nc3ccccc32)cc1 | 11 mm | 10 mm | – | 23 mm | Time [5]: <48 h; Time [8]: <24 h |
| Clc1ccc(Cn2c(-c3ccc(Cl)c(Cl)c3)nc3ccccc32)cc1Cl | 11 mm | – | – | – | – |
| C(=C/c1nc2ccccc2n1C/C=C/c1ccccc1)/c1ccccc1 | – | – | 14 mm | 11 mm | – |
| CCCCCCCn1c(CCCCCC)nc2ccccc21 | 21 mm | 12 mm | 15 mm | 16 mm | – |
| O=[N+]([O-])c1cccc(Cn2c(-c3cccc([N+](=O)[O-])c3)nc3ccccc32)c1 | – | 10 mm | – | 13 mm | – |
| FC(F)(F)c1ccc(Cn2c(-c3ccc(C(F)(F)F)cc3)nc3ccccc32)cc1 | 19 mm | 22 mm | – | 13 mm | zone of inhibition at 200 µg/mL [7]: 22 mm; Time [10]: <48 h |
| Brc1ccc(Cn2c(-c3ccc(Br)cc3)nc3ccccc32)cc1 | 13 mm | – | 15 mm | 16 mm | – |
| CCc1ccccc1-c1nc2ccccc2s1 | 35 mm | 13 mm | 21 mm | 16 mm | zone of inhibition at 200 µg/mL [7]: 11 mm; log reduction in bacterial count [4]: 3; Time [11]: 72 h |
| CCOc1ccc(-c2nc3ccccc3s2)cc1OC | 15 mm | 12 mm | – | 16 mm | – |
| COc1ccc(Br)cc1-c1nc2ccccc2s1 | – | 12 mm | 21 mm | 17 mm | – |
| O=[N+]([O-])c1ccc(-c2nc3ccccc3s2)cc1 | 13 mm | – | 14 mm | – | – |
| Oc1ccc(-c2nc3ccccc3s2)cc1 | – | – | 19 mm | 18 mm | Time [9]: <24 h |
| O=C(O)c1cn(C2CC2)c2cc(N3CCNCC3)c(F)cc2c1=O [CIPROFLOXACIN] | – | – | – | – | Time [12]: 48 h; diameter of the inhibition zone (DIZ) [13]: 24 mm; diameter of the inhibition zone (DIZ) [14]: 14 mm; diameter of the inhibition zone (DIZ) [15]: 14 mm; Time [16]: <72 h; Time [17]: 48 h; Time [18]: 48 h |
